In ChEMBL document CHEMBL4765243, “Discovery of Novel Bromophenol-Thiosemicarbazone Hybrids as Potent Selective Inhibitors of Poly(ADP-ribose) Polymerase-1 (PARP-1) for Use in Cancer” (J Med Chem, 2019):

Experiments:
[1] = Subacute toxicity in SPF Kunming mouse assessed as change in heart at 1000 mg/kg, po administered for 14 days by H and E staining based microscopic analysis; assay type: organism-based; conditions: in vivo, 336 h, time 14 day
Summary of the method: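 Twenty SPF Kunming mice (18 - 22 g), half male and half female, randomised into 2 groups of 5 males + 5 females. Treated group dosed orally at 1000 mg/kg once daily for 14 days. Death, clinical signs and body weight monitored. After 14 days: isoflurane anaesthesia, decapitation, tissues collected for H&E histology.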

[2] = tested on: SK-OV-3; experiment: Induction of ROS generation in human SKOV3 cells assessed as fold increase in ROS level at 5 uM incubated for 48 hrs by DCFH-DA staining based flow cytometry relative to control; assay type: functional

With COc1cc(/C=N/NC(N)=S)c(Br)c(Br)c1OC the Activity [1] was “Non-Toxic” and the “fold change (FC)” value [2] was 2.51.
